Data from PubChem BioAssay AID602218 (Southern Research Specialized Biocontainment Screening …, 2012).
Results filed as inconclusive are left out. Activity calls are given as the source filed them.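 Rule for the calls: active = inhibition of at least 30% at any tested concentration; inactive = the rest, inconclusive results apart.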

These compounds were tested against M18 aspartyl aminopeptidase (Plasmodium falciparum 3D7) (assay: PfM18AAP enzyme inhibitors, dose response, counter-screen for PfM17LAP inhibitor project, biochemical, QFRET fluorogenic substrate, set 2 (AID 602218)). Settings: recombinant PfM18AAP, H-Glu-NHMec fluorogenic cleavage.
Summary of the method: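 timing = 90 min reaction, room temperature | test system = purified recombinant Plasmodium falciparum M18 aspartyl aminopeptidase (rPFM18AAP) | also added = 0.1 mM H-Glu-NHMec substrate | medium = Tris-HCl buffer pH 7.5 with 2 mM CoCl2, 2% DMSO | measured by = fluorescence at 370/460 nm | evaluation = percent inhibition versus controls, IC50 by four-parameter logistic fit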

`CCCCc1ccc(CC(=O)NO)cc1` and `CCCCOc1ccc(CC(=O)NO)cc1` are within 1.5-fold of each other in IC50: 13.7 µM for the first, 10 µM for the second.

`O=C(Cc1ccc(Oc2ccccc2)cc1)NO` and `O=C(Cc1ccc(OCc2ccccc2)cc1)NO` are within 1.5-fold of each other in IC50: 7.13 µM for the first, 9.64 µM for the second.

First: CCCCOc1ccc(CC(=O)N(C)O)cc1
Second: CCCCOc1ccc(CCC(=O)NO)cc1
The IC50 of the first is 2.2-fold higher: 40.2 µM for the first, 18.5 µM for the second. The second is the more potent here.

Compared with `COc1ccc(CC(=O)NO)cc1`, `CCOc1ccc(CC(=O)NO)cc1` is 2.1-fold higher in IC50: 16.4 µM for the first, 34.1 µM for the second. The first is the more potent here.

Compared with `CCCCOc1ccc(CNc2c(N(C)O)c(=O)c2=O)cc1`, `CCCCOc1ccc(C(=O)NO)cc1` is 5.1-fold lower in IC50: 65.4 µM for the first, 12.7 µM for the second.

`CCCCCCCCCC(=O)NO` and `COc1ccc(CCCC(=O)NO)cc1` are within 1.5-fold of each other in IC50: 18 µM for the first, 14.6 µM for the second.

Compared with `Cc1ccc(CC(=O)NO)cc1`, `CC(C)COc1ccc(CC(=O)NO)cc1` is 2.9-fold lower in IC50: 33.6 µM for the first, 11.4 µM for the second. The second is the more potent here.

Compared with `CC(C)(C(=O)NO)c1ccccc1`, `O=C(NO)c1cccc2ccccc12` is 5.4-fold lower in IC50: 54.6 µM for the first, 10.1 µM for the second. The second is the more potent here.

First: O=C(Cc1ccc2c(c1)CCCC2)NO
Second: CN(O)C(=O)Cc1ccc(OCc2ccccc2)cc1
The IC50 of the first is 3.3-fold lower: 8.93 µM for the first, 29.2 µM for the second. The first is the more potent here.

Same assay, conditions: recombinant PfM18AAP, H-Glu-NHMec fluorogenic cleavage; at 25 µM (top of the series)

For `CCCCOc1ccc(CNc2c(N(O)Cc3ccccc3)c(=O)c2=O)cc1`, the inhibition was “inactive”.

Same assay, conditions: recombinant PfM18AAP, H-Glu-NHMec fluorogenic cleavage; at 100 µM (top of the series)

`COC(=O)Cc1ccc(OCCN(C)C)cc1` was tested, and the inhibition was “inactive”.
For `CCCCOc1ccc(CC(=O)O)cc1`, the inhibition was “inactive”.
In the case of `CCCOc1ccc(CC(=O)OC)cc1`, the inhibition is reported as “inactive”.
